Active and inactive are the calls of the source. The rule behind the calls is not given here.
Experiments:
[1] = test system: Enterobacter cloacae; assay: Binding affinity to Enterobacter cloacae NCTC 11936 nitroreductase assessed as fluorescent colonies after 24 hrs by fluorescence staining
Outline: (§1)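 Columbia agar plates contained substrate at a final 100 mg/L, added from a 1-methyl-2-pyrrolidone solution to molten agar at 50 °C. Inoculum was a 10⁸ CFU/mL suspension in 0.85% saline, spread for single colonies, then incubated at 37 °C in air for 24 h. Colony fluorescence under UV light (365 nm) was graded as strong, moderate, weak or none, with colour noted.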

[2] = test system: Staphylococcus aureus; assay: Binding affinity to Staphylococcus aureus NCTC 6571 nitroreductase assessed as fluorescent colonies after 24 hrs by fluorescence staining; outline: as §1
[3] = test system: Pseudomonas aeruginosa; assay: Binding affinity to Pseudomonas aeruginosa NCTC 10662 nitroreductase assessed as fluorescent colonies after 24 hrs by fluorescence staining; outline: as §1
[4] = test system: Staphylococcus epidermidis; assay: Binding affinity to Staphylococcus epidermidis NCTC 11047 nitroreductase assessed as fluorescent colonies after 24 hrs by fluorescence staining; outline: as §1
[5] = test system: Streptococcus pyogenes; assay: Binding affinity to Streptococcus pyogenes NCTC 8306 nitroreductase assessed as fluorescent colonies after 24 hrs by fluorescence staining; outline: as §1
[6] = test system: Staphylococcus aureus; assay: Binding affinity to Staphylococcus aureus (MRSA) NCTC 11939 nitroreductase assessed as fluorescent colonies after 24 hrs by fluorescence staining; outline: as §1
[7] = test system: Enterococcus faecium; assay: Binding affinity to Enterococcus faecium NCTC 7171 nitroreductase assessed as fluorescent colonies after 24 hrs by fluorescence staining
[8] = test system: Enterococcus faecalis; assay: Binding affinity to Enterococcus faecalis NCTC 775 nitroreductase assessed as fluorescent colonies after 24 hrs by fluorescence staining; outline: as §1
[9] = test system: Morganella morganii; assay: Binding affinity to Morganella morganii WS 462403 nitroreductase assessed as fluorescent colonies after 24 hrs by fluorescence staining; outline: as §1
[10] = test system: Providencia rettgeri; assay: Binding affinity to Providencia rettgeri NCTC 7475 nitroreductase assessed as fluorescent colonies after 24 hrs by fluorescence staining; outline: as §1
[11] = test system: Escherichia coli; assay: Binding affinity to Escherichia coli NCTC 10418 nitroreductase assessed as fluorescent colonies after 24 hrs by fluorescence staining; outline: as §1
[12] = test system: Serratia marcescens; assay: Binding affinity to Serratia marcescens NCTC 10211 nitroreductase assessed as fluorescent colonies after 24 hrs by fluorescence staining; outline: as §1
[13] = test system: Listeria monocytogenes; assay: Binding affinity to Listeria monocytogenes NCTC 11994 nitroreductase assessed as fluorescent colonies after 24 hrs by fluorescence staining; outline: as §1
[14] = test system: Serratia marcescens; assay: Binding affinity to Serratia marcescens NCTC 10211 aminopeptidase assessed as fluorescent colonies after 24 hrs by fluorescence staining
Outline: (§2)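 Substrate in 1-methyl-2-pyrrolidone was mixed into molten Columbia agar at 50 °C (final 100 mg/L). NCTC strains were subcultured on Columbia agar and suspended in 0.85% saline to 10⁸ CFU/mL by densitometer. Plates were spread for single colonies and incubated at 37 °C in air for 24 h. Colonies were viewed under UV light (365 nm) and fluorescence intensity and colour scored visually; growth was also scored.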

[15] = test system: Providencia rettgeri; assay: Binding affinity to Providencia rettgeri NCTC 7475 aminopeptidase assessed as fluorescent colonies after 24 hrs by fluorescence staining; outline: as §2
[16] = test system: Morganella morganii; assay: Binding affinity to Morganella morganii WS 462403 aminopeptidase assessed as fluorescent colonies after 24 hrs by fluorescence staining; outline: as §2
[17] = test system: Enterobacter cloacae; assay: Binding affinity to Enterobacter cloacae NCTC 11936 aminopeptidase assessed as fluorescent colonies after 24 hrs by fluorescence staining; outline: as §2
[18] = test system: Escherichia coli; assay: Binding affinity to Escherichia coli NCTC 10418 aminopeptidase assessed as fluorescent colonies after 24 hrs by fluorescence staining; outline: as §2
[19] = test system: Pseudomonas aeruginosa; assay: Binding affinity to Pseudomonas aeruginosa NCTC 10662 aminopeptidase assessed as fluorescent colonies after 24 hrs by fluorescence staining; outline: as §2

Structure (SMILES)	Activity [1]	Activity [2]	Activity [3]	Activity [4]	Activity [5]	Activity [6]	Activity [7]	Activity [8]	Activity [9]	Activity [10]	Activity [11]	Activity [12]	Activity [13]	Activity [14]	Activity [15]	Activity [16]	Activity [17]	Activity [18]	Activity [19]
O=[N+]([O-])c1ccc(Cl)cc1-c1nc2ccccc2o1	Active	Active	Active	inactive	inactive	Active	inactive	inactive	Active	Active	Active	Active	inactive						
C[C@H](N)C(=O)Nc1ccccc1-c1nc2ccccc2s1														Active	Active	Active	Active	Active	Active
O=[N+]([O-])c1ccccc1-c1nc2ccccc2s1	Active	Active	inactive	Active	inactive	Active	inactive	inactive	Active	Active	Active	Active	inactive						
COc1cc(-c2nc3ccccc3o2)c([N+](=O)[O-])cc1OC	Active	Active	inactive	inactive	inactive	Active	inactive	inactive	Active	Active	Active	Active	inactive						
NCCC(=O)Nc1ccccc1-c1nc2ccccc2o1														Active	Active	Active	Active	Active	Active
O=[N+]([O-])c1ccc(F)cc1-c1nc2ccccc2o1	Active	Active	inactive	inactive	inactive	Active	inactive	inactive	Active	Active	Active	Active	inactive						
COc1cc(-c2nc3ccccc3s2)c([N+](=O)[O-])cc1OC	Active	Active	Active	Active	inactive	Active	inactive	inactive	Active	Active	Active	Active	inactive						
O=[N+]([O-])c1ccc(F)cc1-c1nc2ccccc2s1	Active	Active	inactive	inactive	inactive	Active	inactive	inactive	Active	Active	Active	Active	inactive						
O=[N+]([O-])c1ccc(Cl)cc1-c1nc2ccccc2s1	Active	Active	Active	inactive	inactive	Active	inactive	inactive	Active	Active	Active	Active	inactive						
NCCC(=O)Nc1ccccc1-c1nc2ccccc2s1														Active	inactive	Active	inactive	Active	Active
C[C@H](N)C(=O)Nc1ccccc1-c1nc2ccccc2o1														Active	Active	Active	Active	Active	Active
Cn1c(-c2ccccc2[N+](=O)[O-])nc2ccccc21	inactive	inactive	inactive	inactive	inactive	inactive	inactive	inactive	Active	inactive	inactive	inactive	inactive						
O=[N+]([O-])c1ccccc1-c1nc2ccccc2o1	Active	Active	Active	Active	inactive	Active	inactive	inactive	Active	Active	Active	Active	inactive						
Cn1c(-c2cc(Cl)ccc2[N+](=O)[O-])nc2ccccc21	Active	Active	Active	inactive	inactive	Active	inactive	inactive	Active	Active	Active	Active	inactive						

Reference: ChEMBL document CHEMBL1773015, “2-Arylbenzothiazole, benzoxazole and benzimidazole derivatives as fluorogenic substrates for the detection of nitroreductase and aminopeptidase activity in clinically important bacteria” (Bioorg Med Chem, 2011)
